In test [1] the target is T1, DNA topoisomerase 1 (Homo sapiens) (UniProt P11387).
T1 sequence (whole entry): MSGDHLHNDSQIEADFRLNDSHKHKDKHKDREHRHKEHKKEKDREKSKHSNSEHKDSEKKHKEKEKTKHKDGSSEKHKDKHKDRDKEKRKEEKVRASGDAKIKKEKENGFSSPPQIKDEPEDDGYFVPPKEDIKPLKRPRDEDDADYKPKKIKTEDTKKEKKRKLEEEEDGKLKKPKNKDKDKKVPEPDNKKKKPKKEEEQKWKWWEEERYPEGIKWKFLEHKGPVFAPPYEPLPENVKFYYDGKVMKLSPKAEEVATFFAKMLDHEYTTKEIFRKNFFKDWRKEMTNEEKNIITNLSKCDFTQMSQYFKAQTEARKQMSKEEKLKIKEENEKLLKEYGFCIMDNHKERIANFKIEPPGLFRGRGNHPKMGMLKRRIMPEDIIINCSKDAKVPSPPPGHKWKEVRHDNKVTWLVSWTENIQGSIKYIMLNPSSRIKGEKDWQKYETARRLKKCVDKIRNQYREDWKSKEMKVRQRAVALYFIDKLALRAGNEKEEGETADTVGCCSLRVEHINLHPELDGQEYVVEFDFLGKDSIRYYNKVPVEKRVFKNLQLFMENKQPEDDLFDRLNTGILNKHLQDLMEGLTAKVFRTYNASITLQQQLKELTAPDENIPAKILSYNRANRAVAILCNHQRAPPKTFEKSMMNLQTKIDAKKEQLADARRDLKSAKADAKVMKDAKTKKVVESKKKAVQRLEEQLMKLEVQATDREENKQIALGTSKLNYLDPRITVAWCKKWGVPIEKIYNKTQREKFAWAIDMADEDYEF
The test is described as follows: Inhibition of topoisomerase 1 (unknown origin)-mediated relaxation of supercoiled plasmid DNA assessed as concentration of the compound exhibiting activity of 100 uM camptothecin after 30 mins by agarose gel electrophoresis.

The target in test [2] is DNA topoisomerase 2-alpha (Homo sapiens) (UniProt P11388). The test is described as follows: Inhibition of topoisomerase 2 (unknown origin)-mediated kinetoplast DNA decatenation assessed as concentration of the compound exhibiting activity of 100 uM etoposide after 30 mins by agarose gel electrophoresis.
Chain of DNA topoisomerase 2-alpha (Homo sapiens) (P11388 whole entry): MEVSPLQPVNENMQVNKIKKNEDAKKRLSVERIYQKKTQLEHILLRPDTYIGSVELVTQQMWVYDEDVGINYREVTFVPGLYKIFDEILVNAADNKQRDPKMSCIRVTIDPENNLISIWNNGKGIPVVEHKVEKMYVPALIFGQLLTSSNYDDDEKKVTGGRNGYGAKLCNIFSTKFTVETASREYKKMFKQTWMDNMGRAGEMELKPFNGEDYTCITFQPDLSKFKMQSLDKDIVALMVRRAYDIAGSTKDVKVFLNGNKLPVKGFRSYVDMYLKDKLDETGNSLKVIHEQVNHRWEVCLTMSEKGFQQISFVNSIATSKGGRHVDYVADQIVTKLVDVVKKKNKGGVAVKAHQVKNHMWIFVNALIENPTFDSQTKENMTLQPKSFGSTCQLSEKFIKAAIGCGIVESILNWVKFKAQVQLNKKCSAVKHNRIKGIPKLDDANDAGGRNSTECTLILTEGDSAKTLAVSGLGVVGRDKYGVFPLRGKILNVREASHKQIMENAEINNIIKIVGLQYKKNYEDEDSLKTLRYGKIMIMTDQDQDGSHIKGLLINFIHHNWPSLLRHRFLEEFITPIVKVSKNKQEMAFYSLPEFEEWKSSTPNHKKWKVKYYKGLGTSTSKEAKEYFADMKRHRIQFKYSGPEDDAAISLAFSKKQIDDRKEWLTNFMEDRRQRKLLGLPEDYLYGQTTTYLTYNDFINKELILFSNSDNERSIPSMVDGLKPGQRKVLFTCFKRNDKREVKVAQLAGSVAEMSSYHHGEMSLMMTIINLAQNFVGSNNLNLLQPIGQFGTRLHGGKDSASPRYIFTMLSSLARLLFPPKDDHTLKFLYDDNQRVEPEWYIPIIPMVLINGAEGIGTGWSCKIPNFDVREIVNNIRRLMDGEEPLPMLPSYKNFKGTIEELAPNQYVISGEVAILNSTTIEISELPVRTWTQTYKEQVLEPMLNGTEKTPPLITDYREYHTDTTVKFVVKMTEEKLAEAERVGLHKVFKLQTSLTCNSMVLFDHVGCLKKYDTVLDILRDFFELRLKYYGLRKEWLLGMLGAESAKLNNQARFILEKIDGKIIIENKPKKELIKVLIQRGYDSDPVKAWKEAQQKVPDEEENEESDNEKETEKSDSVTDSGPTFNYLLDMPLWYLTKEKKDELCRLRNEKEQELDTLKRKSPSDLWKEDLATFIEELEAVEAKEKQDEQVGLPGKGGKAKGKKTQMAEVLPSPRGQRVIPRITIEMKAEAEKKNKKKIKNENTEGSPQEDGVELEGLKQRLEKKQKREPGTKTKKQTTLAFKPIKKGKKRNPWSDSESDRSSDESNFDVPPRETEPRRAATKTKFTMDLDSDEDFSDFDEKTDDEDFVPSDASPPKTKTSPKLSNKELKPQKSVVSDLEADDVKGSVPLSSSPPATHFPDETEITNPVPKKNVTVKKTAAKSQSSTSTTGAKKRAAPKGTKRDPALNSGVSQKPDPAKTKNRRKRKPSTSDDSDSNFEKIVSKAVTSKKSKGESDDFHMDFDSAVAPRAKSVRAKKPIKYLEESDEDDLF
The target in test [3] is T1, DNA topoisomerase 1 (Homo sapiens). The test is described as follows: Inhibition of topoisomerase 1 (unknown origin)-mediated relaxation of supercoiled plasmid DNA assessed as intensity of supercoiled DNA after 30 mins by agarose gel electrophoresis relative to camptothecin. Summed up:
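Topo I (2 U) relaxation of 250 ng supercoiled plasmid at pH 7.9 in Tris/NaCl/EDTA/BSA/spermidine/glycerol buffer, 37 °C for 30 min, with matched DMSO. Stopped with SDS, proteinase K digestion, 1% agarose TAE gel, ethidium stain. Supercoiled-band intensity of each compound is divided by that of the camptothecin control.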

The target in test [4] is DNA topoisomerase 2-alpha (Homo sapiens) (UniProt P11388). The test is described as follows: Inhibition of topoisomerase 2 (unknown origin)-mediated kinetoplast DNA decatenation assessed as intensity of supercoiled DNA after 30 mins by agarose gel electrophoresis relative to etoposide. Summed up: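 kDNA with 2 U topoisomerase II, 37 °C for 30 min, then proteinase K for 15 min at 37 °C and a 1% agarose TAE gel at 1 V/cm. Supercoiled-DNA band intensity was measured, and each compound's value was standardized by dividing it by the etoposide value.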

Test [5] shares this target. The test is described as follows: Inhibition of topoisomerase 2 (unknown origin)-mediated kinetoplast DNA decatenation at 100 uM after 30 mins by agarose gel electrophoresis.
Test [6] has as its target T1, DNA topoisomerase 1 (Homo sapiens). Put plainly: Inhibition of topoisomerase 1 (unknown origin)-mediated relaxation of supercoiled plasmid DNA at 100 uM after 30 mins by agarose gel electrophoresis.

Activity calls are given as the source filed them. The calls are words filed in the database; no cut-off is given here.

`C=CCNC(=O)O[C@H]1CC[C@]2(C)[C@H]3CC=C4[C@@H]5CC(C)(C)CC[C@]5(C(=O)O)CC[C@@]4(C)[C@]3(C)CC[C@H]2C1(C)C`: the Activity in test [1] came out at 15.2 µM; in test [2], 53 µM. For the same compound, the fold change (FC) was 1.57 in test [3] and 1.26 in test [4].
In the case of `CC1(C)CC[C@]2(C(=O)O)CC[C@]3(C)C(=CC[C@@H]4[C@@]5(C)CC[C@H](OC(=O)NCc6ccccc6)C(C)(C)[C@@H]5CC[C@]43C)[C@@H]2C1`, the Activity in test [1] turned out to be 16.1 µM; in test [2], 68 µM. For the same compound, the fold change (FC) worked out at 1.64 in test [3] and 1.12 in test [4].
For `CC1(C)CC[C@]2(C(=O)NCc3ccccc3)CC[C@]3(C)C(=CC[C@@H]4[C@@]5(C)CC[C@H](OC(=O)NCc6ccccc6)C(C)(C)[C@@H]5CC[C@]43C)[C@@H]2C1` the same measures were 25.4 µM, 57 µM, 1.42 and 1.21.
`CC1(C)CC[C@]2(C(=O)O)CC[C@]3(C)C(=CC[C@@H]4[C@@]5(C)CC[C@H](OS(=O)(=O)c6ccccc6)C(C)(C)[C@@H]5CC[C@]43C)[C@@H]2C1`: the fold change (FC) is 0.54 in test [3] and 0.92 in test [4].
Regarding `CC1(C)CC[C@]2(C(=O)O)CC[C@]3(C)C(=CC[C@@H]4[C@@]5(C)CC[C@H](OC(=O)Nc6ccc(-c7ccccc7)cc6)C(C)(C)[C@@H]5CC[C@]43C)[C@@H]2C1`, the Activity in test [2] was found to be 46.5 µM. In addition, the fold change (FC) came out at 0.79 in test [3] and 1.21 in test [4].
Consider `CC1(C)CC[C@]2(C(=O)O)CC[C@]3(C)C(=CC[C@@H]4[C@@]5(C)CC[C@H](OC(=O)Nc6cccc7ccccc67)C(C)(C)[C@@H]5CC[C@]43C)[C@@H]2C1`, for which, in test [5], the inhibition entry is “Active”. For the same compound, the fold change (FC) in test [3] worked out at 0.4; in test [4], 1.03.
Turning to `COc1cc([C@@H]2c3cc4c(cc3[C@@H](O[C@@H]3O[C@@H]5CO[C@@H](C)O[C@H]5[C@H](O)[C@H]3O)[C@H]3COC(=O)[C@H]23)OCO4)cc(OC)c1O`, in test [5], the inhibition entry is “Active”.
Consider `CC1(C)CC[C@]2(C(=O)NCc3ccccc3)CC[C@]3(C)C(=CC[C@@H]4[C@@]5(C)CC[C@H](O)C(C)(C)[C@@H]5CC[C@]43C)[C@@H]2C1`, for which the inhibition result in test [5] and in test [6] was “Active” throughout. In addition, the figures for the fold change (FC) in test [3] and in test [4] were 0.98 and 1.07, respectively.
For `CC1(C)CC[C@]2(C(=O)Nc3cccc4ccccc34)CC[C@]3(C)C(=CC[C@@H]4[C@@]5(C)CC[C@H](OC(=O)Nc6cccc7ccccc67)C(C)(C)[C@@H]5CC[C@]43C)[C@@H]2C1`, the Activity in test [1] amounted to 17.4 µM. Besides, in test [5], the inhibition result was “Active”. The fold change (FC) in test [3] came to 1.55; in test [4], 1.07.
As for `CC1(C)CC[C@]2(C(=O)O)CC[C@]3(C)C(=CC[C@@H]4[C@@]5(C)CC[C@H](O)C(C)(C)[C@@H]5CC[C@]43C)[C@@H]2C1`, the Activity in test [1] was 265 µM; in test [2], 276 µM. Besides, the fold change (FC) was determined as 0.84 in test [3] and 0.74 in test [4].
`CC1(C)CC[C@]2(C(=O)NS(=O)(=O)c3ccccc3)CC[C@]3(C)C(=CC[C@@H]4[C@@]5(C)CC[C@H](OC(=O)NS(=O)(=O)c6ccccc6)C(C)(C)[C@@H]5CC[C@]43C)[C@@H]2C1`: the Activity in test [1] is 23.1 µM. The fold change (FC) came to 1.36 in test [3] and 0.91 in test [4].

The record behind these values is ChEMBL document CHEMBL3097996, “Rational design and synthesis of topoisomerase I and II inhibitors based on oleanolic acid moiety for new anti-cancer drugs” (Bioorg Med Chem, 2014).
